Reference: ChEMBL document CHEMBL1152543, “Novel semisynthetic derivatives of betulin and betulinic acid with cytotoxic activity” (Bioorg Med Chem, 2009)
Active and inactive are the calls of the source. The calls are words filed in the database; no cut-off is given here.

How the values were obtained:
Type in all cases: functional, cell-based
[1] = tested on: HeLa; assay: Cytotoxicity against human HeLa cells after 72 hrs by MTT assay
Procedure, shortened: (§1)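 MTT dose–response: exponentially growing HeLa (1×10^3 cells/well) or HepG2 (8×10^3 cells/well, DMEM + 10% FBS, 1 mM pyruvate) seeded, left 24 h, then given a compound range in DMSO (final <0.1%) for 72 h. MTT 0.5 mg/ml for 1 h, formazan dissolved in DMSO, read at 550 nm. IC50 vs untreated by non-linear regression, mean ± SD of at least three experiments.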

[2] = tested on: Jurkat; assay: Cytotoxicity against human Jurkat cells after 72 hrs by XTT assay
Procedure, shortened: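 Jurkat cells (RPMI 1640, 10% FBS, 2 mM glutamine) in exponential growth plated at 5.5×10^3 cells/well and treated in triplicate with a concentration range or DMSO vehicle for 72 h. XTT labeling mix added, 4 h, absorbance at 450 nm. IC50 vs untreated by non-linear regression; mean ± SD of ≥3 experiments.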

[3] = tested on: HepG2; assay: Cytotoxicity against human HepG2 cells after 72 hrs by MTT assay; conditions: HepG2, 72 h; procedure, shortened: as §1
[4] = tested on: Jurkat; assay: Cytotoxicity against human Jurkat cells at 20 uM after 72 hrs by XTT assay
Procedure, shortened: (§2)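 XTT screen at a single concentration: cells seeded at 1×10^3–30×10^3 cells/well depending on cell type, exposed to 20 μM for 72 h at 37 °C, 5% CO2, then read by XTT. Triplicate wells, three independent repeats; output is % proliferation relative to control.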

[5] = tested on: HepG2; assay: Cytotoxicity against human HepG2 cells at 20 uM after 72 hrs by MTT assay
Procedure, shortened: (§3)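 Single-concentration screen: compound at 20 μM applied to cells plated at 1×10^3–30×10^3 cells/well (density set by cell type), 72 h at 37 °C, 5% CO2. Viability read by MTT, triplicate wells, experiment repeated three times; result given as % proliferation versus control.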

[6] = tested on: HT-29; assay: Cytotoxicity against human HT-29 cells at 20 uM after 72 hrs by MTT assay; procedure, shortened: as §3
[7] = tested on: SH-SY5Y; assay: Cytotoxicity against human SH-SY5Y cells at 20 uM after 72 hrs by XTT assay; procedure, shortened: as §2
[8] = tested on: MIA PaCa-2; assay: Cytotoxicity against human MIAPaCa2 cells at 20 uM after 72 hrs by MTT assay; procedure, shortened: as §3
[9] = tested on: HeLa; assay: Cytotoxicity against human HeLa cells at 20 uM after 72 hrs by MTT assay; procedure, shortened: as §3
[10] = tested on: A-375; assay: Cytotoxicity against human A375 cells at 20 uM after 72 hrs by MTT assay; procedure, shortened: as §3
[11] = tested on: MCF7; assay: Cytotoxicity against human MCF7 cells at 20 uM after 72 hrs by MTT assay; procedure, shortened: as §3

Row | SMILES | IC50 [1] [µM] | IC50 [2] [µM] | IC50 [3] [µM] | Activity [4] | Activity [5] | Activity [6] | Activity [7] | Activity [8] | Activity [9] | Activity [10] | Activity [11]
1 | C=C(C)[C@@H]1CC[C@]2(COC(=O)n3ccnc3)CC[C@]3(C)[C@H](CC[C@@H]4[C@@]5(C)CC[C@H](OC(=O)n6ccnc6)C(C)(C)[C@@H]5CC[C@]43C)[C@@H]12 | > 30 | > 30 | > 30 |  |  |  |  |  |  |  | 
2 | C=C(C)[C@@H]1CC[C@]2(C(=O)n3ccnc3)CC[C@]3(C)[C@H](CC[C@@H]4[C@@]5(C)C=C(OC(=O)n6ccnc6)C(=O)C(C)(C)[C@@H]5CC[C@]43C)[C@@H]12 | 3.9 | 8.1 | 4 |  |  |  |  |  |  |  | 
3 | C[C@@H](C=O)[C@@H]1CC[C@]2(COC(=O)n3ccnc3)CC[C@]3(C)[C@H](CC[C@@H]4[C@@]5(C)CC[C@H](OC(=O)n6ccnc6)C(C)(C)[C@@H]5CC[C@]43C)[C@@H]12 | 19.2 | 20.2 | 26.1 |  |  |  |  |  |  |  | 
4 | C=C(C)[C@@H]1CC[C@]2(C(=O)OC)CC[C@]3(C)[C@H](CC[C@@H]4[C@@]5(C)CC[C@H](OC(=O)n6ccnc6)C(C)(C)[C@@H]5CC[C@]43C)[C@@H]12 | 8.2 | 9.9 | 4.3 |  |  |  |  |  |  |  | 
5 | C=C(C)[C@@H]1CC[C@]2(COC(=O)n3ccnc3)CC[C@]3(C)[C@H](CC[C@@H]4[C@@]5(C)CC[C@H](OC(C)=O)C(C)(C)[C@@H]5CC[C@]43C)[C@@H]12 | > 30 | > 30 | > 30 |  |  |  |  |  |  |  | 
6 | C=C(C)[C@@H]1CC[C@]2(C(=O)n3ccnc3)CC[C@]3(C)[C@H](CC[C@@H]4[C@@]5(C)CCC(=O)C(C)(C)[C@@H]5CC[C@]43C)[C@@H]12 | 2 | 1.4 | 0.8 |  |  |  |  |  |  |  | 
7 | C=C(C)[C@@H]1CC[C@]2(C(=O)n3ccnc3)CC[C@]3(C)[C@H](CC[C@@H]4[C@@]5(C)CC[C@H](OC(=O)n6ccnc6)C(C)(C)[C@@H]5CC[C@]43C)[C@@H]12 | 8.2 | 6 | 2.9 |  |  |  |  |  |  |  | 
8 | C=C(C)[C@@H]1CC[C@]2(C(=O)n3ccnc3)CC[C@]3(C)[C@H](CC[C@@H]4[C@@]5(C)C=CC(=O)C(C)(C)[C@@H]5CC[C@]43C)[C@@H]12 | 3 | 2.3 | 1.7 |  |  |  |  |  |  |  | 
9 | C=C(C)[C@@H]1CC[C@]2(COC(=O)n3ccnc3)CC[C@]3(C)[C@H](CC[C@@H]4[C@@]5(C)CC[C@H](O)C(C)(C)[C@@H]5CC[C@]43C)[C@@H]12 | 7.6 | 16.3 | 4.2 | Active | Active | Active | Active | Active | Active | Active | Active
10 | C=C(C)[C@@H]1CC[C@]2(COC(C)=O)CC[C@]3(C)[C@H](CC[C@@H]4[C@@]5(C)CC[C@H](OC(=O)n6ccnc6)C(C)(C)[C@@H]5CC[C@]43C)[C@@H]12 | > 30 | > 30 | > 30 |  |  |  |  |  |  |  | 
11 | C[C@@H](C=O)[C@@H]1CC[C@]2(COC(=O)n3ccnc3)CC[C@]3(C)[C@H](CC[C@@H]4[C@@]5(C)CC[C@H](O)C(C)(C)[C@@H]5CC[C@]43C)[C@@H]12 | 11.1 | 13.7 | 11.5 | Active | Active | Active | Active | Active | Active | Active | Active
12 | C=C(C)[C@@H]1CC[C@]2(CO)CC[C@]3(C)[C@H](CC[C@@H]4[C@@]5(C)CC[C@H](OC(=O)n6ccnc6)C(C)(C)[C@@H]5CC[C@]43C)[C@@H]12 | 3 | 11.1 | 2 |  |  |  |  |  |  |  | 
13 | C=C(C)[C@@H]1CC[C@]2(C(=O)n3ccnc3)CC[C@]3(C)[C@H](CC[C@@H]4[C@@]5(C)C=C(O)C(=O)C(C)(C)[C@@H]5CC[C@]43C)[C@@H]12 | 4.6 | 7 | 6.5 | Active | Active | Active | Active | Active | Active | Active | Active
14 | C=C(COC)[C@@H]1CC[C@]2(COC(=O)n3ccnc3)CC[C@]3(C)[C@H](CC[C@@H]4[C@@]5(C)CC[C@H](O)C(C)(C)[C@@H]5CC[C@]43C)[C@@H]12 | 9.8 | 12.2 | 8.3 | Active | Active | Active | Active | Active | Active | Active | Active
15 | C=C(COC)[C@@H]1CC[C@]2(COC(=O)n3ccnc3)CC[C@]3(C)[C@H](CC[C@@H]4[C@@]5(C)CC[C@H](OC(=O)n6ccnc6)C(C)(C)[C@@H]5CC[C@]43C)[C@@H]12 | > 30 | 16.2 | 19.6 |  |  |  |  |  |  |  | 
16 | C=C(C)[C@@H]1CC[C@]2(C(=O)O)CC[C@]3(C)[C@H](CC[C@@H]4[C@@]5(C)CC[C@H](OC(=O)n6ccnc6)C(C)(C)[C@@H]5CC[C@]43C)[C@@H]12 | 5.1 | 5.2 | 6.2 | Active | Active | Active | Active | Active | Active | Active | Active
17 | C=C(C)[C@@H]1CC[C@]2(C(=O)O)CC[C@]3(C)[C@H](CC[C@@H]4[C@@]5(C)CC[C@H](O)C(C)(C)[C@@H]5CC[C@]43C)[C@@H]12 [BETULINIC ACID] | 26 | 26.9 | 36.4 | Active | Active | Active | Active | Active | Active | Active | Active
